Assay results: ChEMBL document CHEMBL3992534, “Design, Synthesis, and Biological Evaluation of Novel, Non-Brain-Penetrant, Hybrid Cannabinoid CB1R Inverse Agonist/Inducible Nitric Oxide Synthase (iNOS) Inhibitors for the Treatment of Liver Fibrosis” (J Med Chem, 2017)
Calls of active or inactive are those of the source. The calls are words filed in the database; no cut-off is given here.

Legend:
Cannabinoid receptor 1 [1] = molecular target: T1, Cannabinoid receptor 1 (Mus musculus, UniProt P47746); experiment: Inverse agonist at mouse brain CB1R expressed in CHOK1 cell membranes assessed as inhibition of CP55940-stimulated [35S]GTP-gammaS binding measured after 60 mins by scintillation spectrometry
T1 sequence (P47746 whole entry): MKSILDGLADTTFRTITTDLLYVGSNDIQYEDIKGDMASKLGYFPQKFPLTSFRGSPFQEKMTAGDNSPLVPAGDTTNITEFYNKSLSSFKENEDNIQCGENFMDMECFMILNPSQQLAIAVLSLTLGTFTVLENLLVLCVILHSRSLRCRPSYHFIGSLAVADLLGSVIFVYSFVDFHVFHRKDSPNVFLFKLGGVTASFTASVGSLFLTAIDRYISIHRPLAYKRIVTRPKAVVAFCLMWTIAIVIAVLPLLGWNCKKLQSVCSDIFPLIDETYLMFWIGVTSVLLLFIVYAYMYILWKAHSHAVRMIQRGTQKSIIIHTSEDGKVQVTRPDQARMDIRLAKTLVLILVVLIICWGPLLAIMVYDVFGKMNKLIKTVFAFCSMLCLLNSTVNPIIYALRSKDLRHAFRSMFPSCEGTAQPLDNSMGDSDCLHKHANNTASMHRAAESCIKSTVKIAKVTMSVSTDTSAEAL

Cannabinoid receptor 2 = Cannabinoid receptor 2 (Mus musculus, UniProt P47936); experiment: Displacement of [3H]CP55940 from mouse CB2R expressed in CHOK1 cell membranes
Chain of Cannabinoid receptor 2 (P47936 whole entry): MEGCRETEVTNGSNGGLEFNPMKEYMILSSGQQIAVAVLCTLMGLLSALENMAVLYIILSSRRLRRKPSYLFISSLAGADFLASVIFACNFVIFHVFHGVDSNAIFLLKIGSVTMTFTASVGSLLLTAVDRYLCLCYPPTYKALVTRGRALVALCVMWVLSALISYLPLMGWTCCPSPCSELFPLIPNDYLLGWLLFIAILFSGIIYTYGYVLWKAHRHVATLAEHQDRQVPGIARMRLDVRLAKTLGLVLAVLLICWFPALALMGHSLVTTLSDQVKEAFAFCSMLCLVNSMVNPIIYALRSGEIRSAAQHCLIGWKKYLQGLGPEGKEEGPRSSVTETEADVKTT
Procedure, shortened: (§1)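 Displacement binding isotherms with [3H]-CP55940 as labeled ligand on plasma membranes from CHO-K1 cells expressing CB1R or CB2R. Ki was calculated by the Cheng-Prusoff equation. Values are mean ± SEM of 3 independent experiments, each run in triplicate.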

Cannabinoid receptor 1 [2] = molecular target: T1, Cannabinoid receptor 1; experiment: Displacement of [3H]CP55940 from mouse brain CB1R expressed in CHOK1 cell membranes; procedure, shortened: as §1
Mus musculus [3] = experiment: Antifibrotic activity in CCl4-induced C57Bl6/J mouse liver fibrosis model assessed as reduction in liver fibrosis at 10 mg/kg administered via oral gavage for 4 weeks by picrosirius red staining based histological analysis; assay type: functional, organism-based
Mus musculus [4] = experiment: Antifibrotic activity in CCl4-induced C57Bl6/J mouse liver fibrosis model assessed as reduction in iNOS level at 10 mg/kg administered via oral gavage for 4 weeks by immunostaining based method; assay type: functional, organism-based
[5] = molecular target: T2, Nitric oxide synthase, inducible (Mus musculus) (UniProt P29477); experiment: Inhibition of iNOS in mouse RAW264.7 cells assessed as LPS-induced NO production measured after 1 hr by fluorimetric assay; assay type: cell-based
T2 sequence (whole entry): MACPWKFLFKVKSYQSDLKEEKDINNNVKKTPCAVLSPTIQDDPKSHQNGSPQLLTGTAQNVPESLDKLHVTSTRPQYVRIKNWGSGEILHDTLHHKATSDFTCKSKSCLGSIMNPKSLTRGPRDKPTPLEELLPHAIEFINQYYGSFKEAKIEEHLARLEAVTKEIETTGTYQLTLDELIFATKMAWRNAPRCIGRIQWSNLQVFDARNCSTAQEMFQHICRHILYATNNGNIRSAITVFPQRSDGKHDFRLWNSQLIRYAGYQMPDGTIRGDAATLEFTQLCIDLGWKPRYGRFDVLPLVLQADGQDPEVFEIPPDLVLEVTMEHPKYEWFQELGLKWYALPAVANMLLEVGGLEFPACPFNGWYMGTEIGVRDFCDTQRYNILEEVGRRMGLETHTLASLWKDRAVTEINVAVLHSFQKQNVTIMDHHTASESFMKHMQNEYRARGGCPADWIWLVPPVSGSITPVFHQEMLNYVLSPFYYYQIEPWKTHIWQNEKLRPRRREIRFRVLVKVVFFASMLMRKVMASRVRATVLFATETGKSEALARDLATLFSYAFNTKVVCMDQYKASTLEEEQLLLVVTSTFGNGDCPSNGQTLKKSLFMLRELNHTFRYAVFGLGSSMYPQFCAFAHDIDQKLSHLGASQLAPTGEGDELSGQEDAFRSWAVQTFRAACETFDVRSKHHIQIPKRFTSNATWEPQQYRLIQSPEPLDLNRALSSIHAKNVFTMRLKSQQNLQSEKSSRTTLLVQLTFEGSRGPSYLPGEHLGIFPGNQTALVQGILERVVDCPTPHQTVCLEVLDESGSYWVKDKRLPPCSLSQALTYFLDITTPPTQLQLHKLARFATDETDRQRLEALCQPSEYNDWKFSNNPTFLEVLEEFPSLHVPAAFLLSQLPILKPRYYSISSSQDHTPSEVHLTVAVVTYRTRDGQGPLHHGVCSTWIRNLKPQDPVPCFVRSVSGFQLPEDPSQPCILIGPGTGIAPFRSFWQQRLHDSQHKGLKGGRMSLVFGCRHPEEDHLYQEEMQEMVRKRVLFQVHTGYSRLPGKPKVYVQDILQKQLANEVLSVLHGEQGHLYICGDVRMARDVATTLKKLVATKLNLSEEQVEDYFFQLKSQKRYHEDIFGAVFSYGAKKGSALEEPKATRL

[6] = molecular target: T2, Nitric oxide synthase, inducible (Mus musculus); experiment: Inhibition of iNOS in mouse RAW264.7 cells assessed as interferon gamma-induced NO production measured after 1 hr by fluorimetric assay; assay type: cell-based

## N/C(=N/C(=N\S(=O)(=O)c1ccc(Cl)cc1)N1CC(c2ccccc2)C(c2ccc(Cl)cc2)=N1)c1ccc(F)cc1 (centres undefined)
Cannabinoid receptor 1 [1]
  IC50: 116 nM
Cannabinoid receptor 2
  Ki: 173 nM

## COc1ccc(S(=O)(=O)/N=C(\N=C(/C)N)N2CC(c3ccccc3)C(c3ccc(Cl)cc3)=N2)cc1 (centres undefined)
Cannabinoid receptor 1 [1]
  IC50: 70 nM
Cannabinoid receptor 2
  Ki: > 1000 nM

## C/C(N)=N\C(=N/S(=O)(=O)c1ccc(Cl)cc1)N1CC(c2ccccc2)C(c2ccc(Cl)cc2)=N1 (centres undefined)
Cannabinoid receptor 2
  Ki: > 1000 nM

## N/C(=N/C(=N\S(=O)(=O)c1ccc(Cl)cc1)N1CC(c2ccccc2)C(c2ccc(Cl)cc2)=N1)c1ccccc1F (centres undefined)
Cannabinoid receptor 1 [1]
  IC50: 72 nM
Cannabinoid receptor 2
  Ki: 107 nM

## C/C(N)=N\C(=N/S(=O)(=O)c1ccc(I)cc1)N1CC(c2ccccc2)C(c2ccc(Cl)cc2)=N1 (centres undefined)
Cannabinoid receptor 1 [1]
  IC50: 65 nM
Cannabinoid receptor 2
  Ki: > 1000 nM

## C/C(N)=N\C(=N/S(=O)(=O)c1ccc(C)cc1)N1CC(c2ccccc2)C(c2ccc(Cl)cc2)=N1 (centres undefined)
Cannabinoid receptor 1 [1]
  IC50: 113 nM
Cannabinoid receptor 2
  Ki: > 1000 nM

## N/C(=N/C(=N\S(=O)(=O)c1ccc(Cl)cc1)N1CC(c2ccccc2)C(c2ccc(Cl)cc2)=N1)c1ccccn1 (centres undefined)
Cannabinoid receptor 1 [2]
  Ki: 26 nM
Cannabinoid receptor 1 [1]
  IC50: 33 nM
Cannabinoid receptor 2
  Ki: > 1000 nM

## CS/C(N)=N\C(=N/S(=O)(=O)c1ccc(Cl)cc1)N1CC(c2ccccc2)C(c2ccc(Cl)cc2)=N1 (centres undefined)
Cannabinoid receptor 2
  Ki: > 1000 nM

## CC(C)S/C(N)=N\C(=N/S(=O)(=O)c1ccc(Cl)cc1)N1CC(c2ccccc2)C(c2ccc(Cl)cc2)=N1 (centres undefined)
Cannabinoid receptor 1 [1]
  IC50: 395 nM
Cannabinoid receptor 2
  Ki: > 1000 nM

## N/C(=N/C(=N\S(=O)(=O)c1ccc(Cl)cc1)N1CC(c2ccccc2)C(c2ccc(Cl)cc2)=N1)SCCCc1ccccc1 (centres undefined)
Cannabinoid receptor 1 [1]
  IC50: 2640 nM
Cannabinoid receptor 2
  Ki: > 1000 nM

## CC(C)/C(N)=N\C(=N/S(=O)(=O)c1ccc(Cl)cc1)N1CC(c2ccccc2)C(c2ccc(Cl)cc2)=N1 (centres undefined)
Cannabinoid receptor 1 [1]
  IC50: > 1000 nM
Cannabinoid receptor 2
  Ki: > 1000 nM

## CS/C(N)=N\C(=N/S(=O)(=O)c1ccc(C(F)(F)F)cc1)N1CC(c2ccccc2)C(c2ccc(Cl)cc2)=N1 (centres undefined)
Cannabinoid receptor 1 [2]
  Ki: 63 nM
Cannabinoid receptor 1 [1]
  IC50: 97 nM
Cannabinoid receptor 2
  Ki: > 1000 nM

## C/C(N)=N\C(=N/S(=O)(=O)c1ccc(F)cc1)N1CC(c2ccccc2)C(c2ccc(Cl)cc2)=N1 (centres undefined)
Cannabinoid receptor 1 [1]
  IC50: 686 nM
Cannabinoid receptor 2
  Ki: > 1000 nM

## CCS/C(N)=N\C(=N/S(=O)(=O)c1ccc(Cl)cc1)N1CC(c2ccccc2)C(c2ccc(Cl)cc2)=N1 (centres undefined)
Cannabinoid receptor 1 [1]
  IC50: 534 nM
Cannabinoid receptor 2
  Ki: > 1000 nM

## N/C(=N/C(=N\S(=O)(=O)c1ccc(Cl)cc1)N1CC(c2ccccc2)C(c2ccc(Cl)cc2)=N1)SCCc1ccccc1 (centres undefined)
Cannabinoid receptor 1 [1]
  IC50: 441 nM
Cannabinoid receptor 2
  Ki: > 1000 nM

## N/C(=N/C(=N\S(=O)(=O)c1ccc(Cl)cc1)N1CC(c2ccccc2)C(c2ccc(Cl)cc2)=N1)C1CC1 (centres undefined)
Cannabinoid receptor 1 [1]
  IC50: 241 nM
Cannabinoid receptor 2
  Ki: > 1000 nM

## C/C(N)=N\C(=N/S(=O)(=O)c1ccc2ccccc2c1)N1CC(c2ccccc2)C(c2ccc(Cl)cc2)=N1 (centres undefined)
Cannabinoid receptor 1 [1]
  IC50: 118 nM
Cannabinoid receptor 2
  Ki: > 1000 nM

## N/C(=N/C(=N\S(=O)(=O)c1ccc(Cl)cc1)N1CC(c2ccccc2)C(c2ccc(Cl)cc2)=N1)c1ccc(F)cc1F (centres undefined)
Cannabinoid receptor 1 [1]
  IC50: 22 nM
Cannabinoid receptor 2
  Ki: 106 nM

## C/C(N)=N\C(=N/S(=O)(=O)c1ccc(C(F)(F)F)cc1)N1CC(c2ccccc2)C(c2ccc(Cl)cc2)=N1 (centres undefined)
Cannabinoid receptor 1 [2]
  Ki: 5.7 nM
Cannabinoid receptor 1 [1]
  IC50: 40 nM
Cannabinoid receptor 2
  Ki: > 1000 nM

## C/C(N)=N\C(=N/S(=O)(=O)c1ccc(C(C)C)cc1)N1CC(c2ccccc2)C(c2ccc(Cl)cc2)=N1 (centres undefined)
Cannabinoid receptor 1 [2]
  Ki: 10 nM
Cannabinoid receptor 1 [1]
  IC50: 90 nM
Cannabinoid receptor 2
  Ki: > 1000 nM

## CC(C)(C)/C(N)=N\C(=N/S(=O)(=O)c1ccc(Cl)cc1)N1CC(c2ccccc2)C(c2ccc(Cl)cc2)=N1 (centres undefined)
Cannabinoid receptor 1 [1]
  IC50: 182 nM
Cannabinoid receptor 2
  Ki: > 1000 nM

## C/C(N)=N\C(=N/S(=O)(=O)c1ccc(Cl)cc1)N1C[C@@H](c2ccccc2)C(c2ccc(Cl)cc2)=N1
Mus musculus [3]
  Activity: Active
Mus musculus [4]
  Activity: Active
[5]
  inhibition: Active
[6]
  inhibition: Active

## N/C(COc1ccccc1)=N/C(=N\S(=O)(=O)c1ccc(Cl)cc1)N1CC(c2ccccc2)C(c2ccc(Cl)cc2)=N1 (centres undefined)
Cannabinoid receptor 1 [1]
  IC50: 125 nM
Cannabinoid receptor 2
  Ki: > 1000 nM

## CS/C(N)=N\C(=N/S(=O)(=O)c1ccc(I)cc1)N1CC(c2ccccc2)C(c2ccc(Cl)cc2)=N1 (centres undefined)
Cannabinoid receptor 1 [2]
  Ki: 10 nM
Cannabinoid receptor 1 [1]
  IC50: 65 nM
Cannabinoid receptor 2
  Ki: > 1000 nM

## COc1cccc(/C(N)=N\C(=N/S(=O)(=O)c2ccc(Cl)cc2)N2CC(c3ccccc3)C(c3ccc(Cl)cc3)=N2)c1 (centres undefined)
Cannabinoid receptor 1 [1]
  IC50: 33 nM
Cannabinoid receptor 2
  Ki: 161 nM

## C/C(N)=N\C(=N/S(=O)(=O)c1ccc(OC(F)(F)F)cc1)N1CC(c2ccccc2)C(c2ccc(Cl)cc2)=N1 (centres undefined)
Cannabinoid receptor 1 [1]
  IC50: 76 nM
Cannabinoid receptor 2
  Ki: > 1000 nM

## N/C(=N/C(=N\S(=O)(=O)c1ccc(Cl)cc1)N1CC(c2ccccc2)C(c2ccc(Cl)cc2)=N1)c1ccc(Cl)cc1 (centres undefined)
Cannabinoid receptor 1 [2]
  Ki: 10 nM
Cannabinoid receptor 1 [1]
  IC50: 18 nM
Cannabinoid receptor 2
  Ki: 158 nM

## C/C(N)=N\C(=N/S(=O)(=O)c1ccc(Br)cc1)N1CC(c2ccccc2)C(c2ccc(Cl)cc2)=N1 (centres undefined)
Cannabinoid receptor 1 [1]
  IC50: 19 nM
Cannabinoid receptor 2
  Ki: > 1000 nM

## C/C(N)=N\C(=N/S(=O)(=O)c1ccccc1)N1CC(c2ccccc2)C(c2ccc(Cl)cc2)=N1 (centres undefined)
Cannabinoid receptor 1 [1]
  IC50: 2040 nM
Cannabinoid receptor 2
  Ki: > 1000 nM

## N/C(=N/C(=N\S(=O)(=O)c1ccc(Cl)cc1)N1CC(c2ccccc2)C(c2ccc(Cl)cc2)=N1)c1cccc(Br)c1 (centres undefined)
Cannabinoid receptor 1 [1]
  IC50: 292 nM
Cannabinoid receptor 2
  Ki: 250 nM

## N/C(=N/C(=N\S(=O)(=O)c1ccc(Cl)cc1)N1CC(c2ccccc2)C(c2ccc(Cl)cc2)=N1)c1cccs1 (centres undefined)
Cannabinoid receptor 1 [1]
  IC50: 101 nM
Cannabinoid receptor 2
  Ki: > 1000 nM

## N/C(=N/C(=N\S(=O)(=O)c1ccc(Cl)cc1)N1CC(c2ccccc2)C(c2ccc(Cl)cc2)=N1)c1ccccc1 (centres undefined)
Cannabinoid receptor 1 [1]
  IC50: 117 nM
Cannabinoid receptor 2
  Ki: 1000 nM

## CS/C(N)=N\C(=N/S(=O)(=O)c1ccc2ccccc2c1)N1CC(c2ccccc2)C(c2ccc(Cl)cc2)=N1 (centres undefined)
Cannabinoid receptor 1 [2]
  Ki: 29 nM
Cannabinoid receptor 1 [1]
  IC50: 2670 nM
Cannabinoid receptor 2
  Ki: > 1000 nM

## N/C(=N/C(=N\S(=O)(=O)c1ccc(Cl)cc1)N1CC(c2ccccc2)C(c2ccc(Cl)cc2)=N1)C12CC3CC(CC(C3)C1)C2 (centres undefined)
Cannabinoid receptor 1 [1]
  IC50: 226 nM
Cannabinoid receptor 2
  Ki: > 1000 nM

## CNC(=NS(=O)(=O)c1ccc(Cl)cc1)N1CC(c2ccccc2)C(c2ccc(Cl)cc2)=N1 (stereo not drawn) [RAC-IBIPINABANT]
Cannabinoid receptor 1 [2]
  Ki: 8.1 nM
Cannabinoid receptor 1 [1]
  IC50: 76 nM

## N/C(=N/C(=N\S(=O)(=O)c1ccc(Cl)cc1)N1CC(c2ccccc2)C(c2ccc(Cl)cc2)=N1)c1ccncc1 (centres undefined)
Cannabinoid receptor 1 [1]
  IC50: 603 nM
Cannabinoid receptor 2
  Ki: > 1000 nM

## C/C(N)=N\C(=N/S(=O)(=O)c1ccc(C(C)(C)C)cc1)N1CC(c2ccccc2)C(c2ccc(Cl)cc2)=N1 (centres undefined)
Cannabinoid receptor 1 [1]
  IC50: 30 nM
Cannabinoid receptor 2
  Ki: > 1000 nM

## N/C(=N/C(=N\S(=O)(=O)c1ccc(Cl)cc1)N1CC(c2ccccc2)C(c2ccc(Cl)cc2)=N1)c1ccc(Br)cc1 (centres undefined)
Cannabinoid receptor 2
  Ki: > 1000 nM

## N/C(=N/C(=N\S(=O)(=O)c1ccc(Cl)cc1)N1CC(c2ccccc2)C(c2ccc(Cl)cc2)=N1)SCc1ccccc1 (centres undefined)
Cannabinoid receptor 1 [1]
  IC50: 213 nM
Cannabinoid receptor 2
  Ki: > 1000 nM
